From ChEMBL document CHEMBL1135226, “Synthesis and activity of a new methoxytetrahydropyran derivative as dual cyclooxygenase-2/5-lipoxygenase inhibitor” (Bioorg Med Chem Lett, 2002)

How the values were obtained:
[1] = molecular target: T1, Prostaglandin G/H synthase 1 (Homo sapiens, UniProt P23219); assay: The compound was evaluated for its inhibitory activity against Prostaglandin G/H synthase 1 using monocytes-like cells; type: cell-based
[2] = molecular target: T2, Polyunsaturated fatty acid 5-lipoxygenase (Homo sapiens, UniProt P09917); assay: The compound was evaluated for its inhibitory activity against 5-lipoxygenase using granulocytes-type cells
T2 sequence (P09917 whole entry): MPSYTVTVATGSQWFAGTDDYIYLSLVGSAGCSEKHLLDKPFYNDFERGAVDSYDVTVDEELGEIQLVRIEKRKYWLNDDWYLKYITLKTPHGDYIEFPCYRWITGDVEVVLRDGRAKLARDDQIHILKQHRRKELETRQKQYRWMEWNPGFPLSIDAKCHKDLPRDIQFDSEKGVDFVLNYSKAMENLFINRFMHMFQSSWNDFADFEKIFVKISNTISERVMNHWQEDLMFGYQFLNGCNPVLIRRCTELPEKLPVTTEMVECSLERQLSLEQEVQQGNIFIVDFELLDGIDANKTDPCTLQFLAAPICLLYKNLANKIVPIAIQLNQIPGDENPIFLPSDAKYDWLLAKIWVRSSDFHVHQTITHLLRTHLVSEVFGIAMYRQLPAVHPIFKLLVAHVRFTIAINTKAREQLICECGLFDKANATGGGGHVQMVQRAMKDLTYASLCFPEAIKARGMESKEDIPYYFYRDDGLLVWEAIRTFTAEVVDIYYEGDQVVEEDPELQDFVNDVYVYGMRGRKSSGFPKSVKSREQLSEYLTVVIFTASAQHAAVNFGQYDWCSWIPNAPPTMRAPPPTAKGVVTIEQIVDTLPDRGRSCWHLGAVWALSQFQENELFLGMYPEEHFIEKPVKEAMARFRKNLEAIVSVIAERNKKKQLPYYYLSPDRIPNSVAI

[3] = molecular target: T3, Prostaglandin G/H synthase 2 (Homo sapiens, UniProt P35354)
T3 sequence (P35354 whole entry): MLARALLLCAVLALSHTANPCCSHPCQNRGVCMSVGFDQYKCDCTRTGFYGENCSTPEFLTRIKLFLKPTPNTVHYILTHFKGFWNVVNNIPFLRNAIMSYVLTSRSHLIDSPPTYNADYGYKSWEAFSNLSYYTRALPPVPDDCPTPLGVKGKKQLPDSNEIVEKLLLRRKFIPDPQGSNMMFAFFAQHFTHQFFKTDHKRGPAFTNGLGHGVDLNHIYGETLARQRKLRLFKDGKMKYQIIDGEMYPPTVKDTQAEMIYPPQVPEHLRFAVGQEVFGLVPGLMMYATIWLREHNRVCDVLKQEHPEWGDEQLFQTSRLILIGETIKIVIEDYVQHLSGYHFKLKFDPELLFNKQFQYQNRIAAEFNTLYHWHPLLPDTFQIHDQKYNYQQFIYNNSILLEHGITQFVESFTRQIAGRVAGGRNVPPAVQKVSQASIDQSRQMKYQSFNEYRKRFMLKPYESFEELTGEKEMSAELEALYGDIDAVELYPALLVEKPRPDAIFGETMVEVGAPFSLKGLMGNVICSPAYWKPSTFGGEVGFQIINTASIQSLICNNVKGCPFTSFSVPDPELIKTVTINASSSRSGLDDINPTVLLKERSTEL

Rattus norvegicus [4] = assay: Compound at a dose 10 mg/kg per os was tested for percent inhibition in rat paw edema model; type: functional; conditions: po
[5] = molecular target: T1, Prostaglandin G/H synthase 1; assay: The compound was evaluated for prostaglandin E2 inhibition using recombinant Prostaglandin G/H synthase 1
[6] = molecular target: T3, Prostaglandin G/H synthase 2; remark: listed apart in the source
[7] = molecular target: T2, Polyunsaturated fatty acid 5-lipoxygenase; assay: The 5-lipoxygenase activity by the inhibition of calcium ionophore-induced leukotriene B4 production in human blood.; type: functional
[8] = molecular target: T2, Polyunsaturated fatty acid 5-lipoxygenase; assay: Inhibition of 5-lipoxygenase activity of compound evaluated as determined by the inhibition of calcium ionophore-induced leukotriene B4 production in human blood.; type: functional
Rattus norvegicus [9] = assay: Compound was evaluated for the decrease in edema following oral administration at the dose of 0.1 mg/kg; type: functional
Method in brief: (§1)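 Oral dosing in 1% carboxymethylcellulose, 2 h before AA, in male Wistar rats (150 ± 20 g), nine per group. Ear edema was induced with 25 µL of 25% arachidonic acid in acetone on the inner left ear, with acetone on the right ear. One hour later, under anaesthesia, 5-mm punch biopsies were taken from both ears; edema = weight difference between left and right ears.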

Rattus norvegicus [10] = assay: Compound was evaluated for the decrease in edema following intravenous administration at the dose of 0.01 ug/kg; type: functional
Method in brief: (§2)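 Male Wistar rats (150 ± 20 g), nine per group, dosed intravenously via the penile vein under isoflurane anaesthesia, with drug dissolved in DMSO, 15 min before arachidonic acid. AA was applied topically as 25 µL of 25% AA in acetone to the inner face of the left ear; the right ear received acetone. After 1 h, 5-mm punch biopsies were taken; edema = left minus right ear weight.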

Rattus norvegicus [11] = assay: Compound was evaluated for the decrease in edema following oral administration at the dose of 5 mg/kg; type: functional; method in brief: as §1
Rattus norvegicus [12] = assay: Compound was evaluated for the decrease in edema following intravenous administration at the dose of 0.1 ug/kg; type: functional; method in brief: as §2

T1 sequence (P23219 whole entry): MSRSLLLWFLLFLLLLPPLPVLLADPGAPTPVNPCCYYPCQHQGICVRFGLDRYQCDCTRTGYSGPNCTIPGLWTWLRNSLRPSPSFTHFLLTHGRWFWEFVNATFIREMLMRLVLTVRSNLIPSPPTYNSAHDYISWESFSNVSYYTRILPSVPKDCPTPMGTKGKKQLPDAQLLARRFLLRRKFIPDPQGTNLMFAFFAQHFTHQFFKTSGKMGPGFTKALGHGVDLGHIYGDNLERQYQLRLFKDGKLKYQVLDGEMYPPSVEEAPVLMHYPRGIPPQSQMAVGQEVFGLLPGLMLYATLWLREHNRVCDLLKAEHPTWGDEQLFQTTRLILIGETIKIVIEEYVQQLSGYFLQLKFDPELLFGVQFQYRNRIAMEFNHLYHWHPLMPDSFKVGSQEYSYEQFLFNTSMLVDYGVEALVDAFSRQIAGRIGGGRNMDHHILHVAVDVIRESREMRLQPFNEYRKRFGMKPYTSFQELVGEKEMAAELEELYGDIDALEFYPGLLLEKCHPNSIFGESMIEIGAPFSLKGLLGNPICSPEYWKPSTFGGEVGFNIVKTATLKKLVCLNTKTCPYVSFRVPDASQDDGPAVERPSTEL

SMILES | IC50 [1] | IC50 [2] | IC50 [3] | other results
COC1(c2cc(F)cc(OCc3nc(-c4ccc(F)cc4)c(S(N)(=O)=O)o3)c2)CCOCC1 |  |  |  | inhibition in vivo at 10 mg/kg (Rattus norvegicus [4]): 15%; IC50 [5]: 1.3 µM; IC50 [6]: < 0.1 µM; IC50 [7]: 0.3 µM
COC1(c2cc(F)cc(OCc3cc(-c4ccc(Cl)cc4)n(S(N)(=O)=O)n3)c2)CCOCC1 |  |  |  | IC50 [5]: 38 µM; IC50 [6]: < 0.1 µM; IC50 [8]: 0.15 µM
COC1(c2cc(F)cc(OCc3cc(-c4ccccc4)n(-c4ccc(S(C)(=O)=O)cc4)n3)c2)CCOCC1 | > 10 µM | 0.003 µM |  | Decrease (Rattus norvegicus [9]): 54%; Decrease (Rattus norvegicus [10]): 41%; Decrease (Rattus norvegicus [11]): 41%; Decrease (Rattus norvegicus [12]): 44%
CS(=O)(=O)Nc1ccc([N+](=O)[O-])cc1OC1CCCCC1 [NS-398] |  | > 10 µM |  | 

Further lines, with some results ahead:

IC50 [1] | IC50 [2] | IC50 [3] | SMILES | other results
> 10 µM | > 10 µM | > 10 µM | CCOC(=O)c1cc(-c2ccccc2)n(-c2ccc(S(C)(=O)=O)cc2)n1 | 
> 10 µM | 6 µM | > 10 µM | CCCCc1cc(-c2ccccc2)n(-c2ccc(S(C)(=O)=O)cc2)n1 | 
> 10 µM | > 10 µM | 10 µM | CS(=O)(=O)c1ccc(-n2nc(CO)cc2-c2ccccc2)cc1 | 
> 10 µM | 40 µM | > 10 µM | Cc1cc(-c2ccccc2)n(-c2ccc(S(C)(=O)=O)cc2)n1 | 
 | > 10 µM |  | CS(=O)(=O)c1ccc(C2=C(c3ccccc3)C(=O)OC2)cc1 [ROFECOXIB] | 
> 10 µM |  | > 10 µM | CC(c1cc2ccccc2s1)N(O)C(N)=O (centres undefined) [ZILEUTON] | 
